# Activity calls are given as the source filed them. The rule behind the calls is not given here.
# System: Rattus norvegicus
# Test: Ex vivo induction GST-mu protein expression in Sprague-Dawley rat bladder at 7.5 umol/kg/day, po for 10 days measured on day 11 by Western blot analysis
# Assay type: functional, organism-based
# In short: (§1)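 Female Sprague-Dawley rats, 3 per group, gavaged once daily with compound at 7.5 µmol/kg or soya oil vehicle for 10 days. Killed on day 11. Bladder homogenized in 10 mM Tris-HCl pH 7.4, 0.25 M sucrose, 1 mM PMSF, 1 µg/ml leupeptin. 25-40 µg protein run by SDS-PAGE, then Western blot, with GAPDH as loading control.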
row,Compound,Activity
1,CCOC(=O)C1CCc2c1ssc2=S (stereo not drawn),Active

# System: NBT2
# Test: Induction of GST-alpha protein expression in Nrf gene knockout rat NBT2 cells at 25 uM after 24 hrs Western blot analysis
# Assay type: functional, cell-based
# In short: (§2)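 NBT-II cells transfected with Nrf2 stealth RNAi or control RNAi (0.584 nmol per dish, lipofectamine 2000) for 48 h. Then treated with compound at 25 µM or vehicle for 24 h, with 0.1% DMSO final. Lysates analyzed by Western blot for Nrf2, GCL, GST-α, GST-μ and NQO1, with GAPDH as loading control.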
row,Compound,Activity
1,CCOC(=O)C1CCc2c1ssc2=S (stereo not drawn),inactive

# System: NBT2
# Test: Induction of NQO1 protein expression in Nrf gene knockout rat NBT2 cells at 25 uM after 24 hrs Western blot analysis
# Assay type: functional, cell-based
# In short: as §2
row,Compound,Activity
1,CCOC(=O)C1CCc2c1ssc2=S (stereo not drawn),inactive

# System: Rattus norvegicus
# Test: Ex vivo induction GST-alpha protein expression in Sprague-Dawley rat bladder at 7.5 umol/kg/day, po for 10 days measured on day 11 by Western blot analysis
# Assay type: functional, organism-based
# In short: as §1
row,Compound,Activity
1,CCOC(=O)C1CCc2c1ssc2=S (stereo not drawn),Active

# System: Rattus norvegicus
# Test: Ex vivo induction GCL protein expression in Sprague-Dawley rat bladder at 7.5 umol/kg/day, po for 10 days measured on day 11 by Western blot analysis
# Assay type: functional, organism-based
# In short: as §1
row,Compound,Activity
1,CCOC(=O)C1CCc2c1ssc2=S (stereo not drawn),Active

# System: NBT2
# Test: Induction of GCL protein expression in rat NBT2 cells at 25 to 50 uM after 24 hrs by Western blot analysis
# Assay type: functional, cell-based
# In short: (§3)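 NBT-II rat bladder carcinoma cells grown in MEM with 10% FBS. Plated overnight, then exposed to compound at 25 or 50 µM for 24 h, with 0.1% DMSO final. Cells trypsinized, lysed with 1 mM PMSF and sonicated. 25-40 µg protein taken for Western blot, GAPDH as loading control. At least two experiments.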
row,Compound,Activity
1,CCOC(=O)C1CCc2c1ssc2=S (stereo not drawn),Active

# System: Rattus norvegicus
# Test: Ex vivo induction of NQO1 in Sprague-Dawley rat ileum at 7.5 umol/kg/day, po for 10 days measured on day 11 relative to control
# Assay type: functional
# In short: (§4)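 Organs taken from the same rats used for the bladder study: female Sprague-Dawley, compound at 7.5 µmol/kg/day by gavage or soya oil for 10 days, killed on day 11. GI contents rinsed out under cold water and tissues stored at −80°C. Homogenized in 0.2% Triton X-100 and centrifuged. Supernatant NQO1 activity measured by the Ernster method, expressed as treated/control.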
row,Compound,fold change (FC)
1,S=c1ccss1 [DITHIOLETHIONE],1.76
2,S=c1ssc2c1CCC2,1.36
3,CCOC(=O)c1cssc1=S,1.11
4,CCOC(=O)C1CCc2c1ssc2=S (stereo not drawn),1.2
5,COC(=O)C1CCc2c1ssc2=S (stereo not drawn),1.07

# System: NBT2
# Test: Induction of GCL protein expression in Nrf gene knockout rat NBT2 cells at 25 uM after 24 hrs Western blot analysis
# Assay type: functional, cell-based
# In short: as §2
row,Compound,Activity
1,CCOC(=O)C1CCc2c1ssc2=S (stereo not drawn),inactive

# Target: T1, Nuclear factor erythroid 2-related factor 2 (Rattus norvegicus) (UniProt O54968)
# T1 sequence (whole entry): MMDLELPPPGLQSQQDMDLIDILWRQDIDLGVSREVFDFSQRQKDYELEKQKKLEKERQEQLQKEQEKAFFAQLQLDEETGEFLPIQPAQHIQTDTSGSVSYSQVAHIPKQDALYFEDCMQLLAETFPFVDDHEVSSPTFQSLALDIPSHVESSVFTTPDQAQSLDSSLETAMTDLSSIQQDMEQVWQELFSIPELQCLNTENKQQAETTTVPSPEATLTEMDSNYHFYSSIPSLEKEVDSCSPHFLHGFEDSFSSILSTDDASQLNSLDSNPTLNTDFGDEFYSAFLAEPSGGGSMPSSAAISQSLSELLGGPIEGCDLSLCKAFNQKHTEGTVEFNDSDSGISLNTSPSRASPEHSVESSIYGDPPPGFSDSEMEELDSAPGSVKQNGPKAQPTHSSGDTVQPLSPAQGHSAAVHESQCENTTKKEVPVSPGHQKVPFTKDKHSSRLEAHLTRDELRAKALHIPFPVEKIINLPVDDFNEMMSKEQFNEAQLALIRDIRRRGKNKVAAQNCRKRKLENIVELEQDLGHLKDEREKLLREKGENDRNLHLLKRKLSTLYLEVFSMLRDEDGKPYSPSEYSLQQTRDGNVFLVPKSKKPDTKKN
# Test: Induction of Nrf in wild type rat NBT2 cells at 25 uM after 24 hrs Western blot analysis
# Assay type: functional, cell-based
# In short: as §2
row,Compound,Activity
1,CCOC(=O)C1CCc2c1ssc2=S (stereo not drawn),Active

# System: Rattus norvegicus
# Test: Ex vivo induction of NQO1 in Sprague-Dawley rat bladder at 7.5 umol/kg/day, po for 10 days measured on day 11 relative to control
# Assay type: functional
# In short: (§5)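 Female Sprague-Dawley rats, 6 per group, gavaged with compound at 7.5 µmol/kg/day or soya oil for 10 days and killed on day 11. Bladder homogenized in ice-cold 0.2% Triton X-100 and cleared by centrifugation. NQO1 activity measured by the Ernster method, GST by the Habig method. Reported as treated/control mean ± SEM, ANOVA with Student-Newman-Keuls test.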
row,Compound,fold change (FC)
1,CC1Cc2ssc(=S)c2C1 (stereo not drawn),1.81
2,S=c1ssc(S)c1-c1ccccc1,1.11
3,O=C(O)c1cc(=S)ss1,1.27
4,Cc1cssc1=S,1.83
5,S=c1ssc2c1CCCCCC2,1.08
6,O=c1ssc2c1CCC2,1.24
7,O=c1ccss1,1.26
8,S=c1ccss1 [DITHIOLETHIONE],2.78
9,S=c1ssc2c1CCC2,3.14
10,CCOC(=O)c1cssc1=S,4.82
11,CCOC(=O)C1CCc2c1ssc2=S (stereo not drawn),4.47
12,COC(=O)C1CCc2c1ssc2=S (stereo not drawn),4.39

# System: Rattus norvegicus
# Test: Ex vivo induction of NQO1 in Sprague-Dawley rat duodenum at 7.5 umol/kg/day, po for 10 days measured on day 11 relative to control
# Assay type: functional
# In short: as §4
row,Compound,fold change (FC)
1,S=c1ccss1 [DITHIOLETHIONE],5.6
2,S=c1ssc2c1CCC2,2.82
3,CCOC(=O)c1cssc1=S,1.21
4,CCOC(=O)C1CCc2c1ssc2=S (stereo not drawn),1.53
5,COC(=O)C1CCc2c1ssc2=S (stereo not drawn),1.14

# System: Rattus norvegicus
# Test: Ex vivo induction of NQO1 in Sprague-Dawley rat lung at 7.5 umol/kg/day, po for 10 days measured on day 11 relative to control
# Assay type: functional
# In short: as §4
row,Compound,fold change (FC)
1,S=c1ccss1 [DITHIOLETHIONE],1.37
2,S=c1ssc2c1CCC2,1.26
3,CCOC(=O)c1cssc1=S,1.21
4,CCOC(=O)C1CCc2c1ssc2=S (stereo not drawn),1.17
5,COC(=O)C1CCc2c1ssc2=S (stereo not drawn),1.08

# Target: T1, Nuclear factor erythroid 2-related factor 2 (Rattus norvegicus)
# Test: Induction of Nrf-mediated GST-alpha protein expression in wild type rat NBT2 cells at 25 uM after 24 hrs Western blot analysis
# Assay type: functional, cell-based
# In short: as §2
row,Compound,Activity
1,CCOC(=O)C1CCc2c1ssc2=S (stereo not drawn),Active

# Target: T1, Nuclear factor erythroid 2-related factor 2 (Rattus norvegicus)
# Test: Induction of Nrf-mediated GST-mu protein expression in wild type rat NBT2 cells at 25 uM after 24 hrs Western blot analysis
# Assay type: functional, cell-based
# In short: as §2
row,Compound,Activity
1,CCOC(=O)C1CCc2c1ssc2=S (stereo not drawn),Active

# System: NBT2
# Test: Induction of NQO1 protein expression in rat NBT2 cells after 24 hrs by Western blot analysis
# Assay type: functional, cell-based
# In short: as §3
row,Compound,Activity
1,CCOC(=O)C1CCc2c1ssc2=S (stereo not drawn),Dose-dependent effect

# System: NBT2
# Test: Induction of GST-pi protein expression in rat NBT2 cells at 25 to 50 uM after 24 hrs by Western blot analysis
# Assay type: functional, cell-based
# In short: as §3
row,Compound,Activity
1,CCOC(=O)C1CCc2c1ssc2=S (stereo not drawn),inactive

# System: Rattus norvegicus
# Test: Ex vivo induction GST-pi protein expression in Sprague-Dawley rat bladder at 7.5 umol/kg/day, po for 10 days measured on day 11 by Western blot analysis
# Assay type: functional, organism-based
# In short: as §1
row,Compound,Activity
1,CCOC(=O)C1CCc2c1ssc2=S (stereo not drawn),inactive

# System: Rattus norvegicus
# Test: Ex vivo induction of NQO1 in Sprague-Dawley rat liver at 7.5 umol/kg/day, po for 10 days measured on day 11 relative to control
# Assay type: functional
# In short: as §4
row,Compound,fold change (FC)
1,S=c1ccss1 [DITHIOLETHIONE],1.3
2,S=c1ssc2c1CCC2,1.26
3,CCOC(=O)c1cssc1=S,1.04
4,CCOC(=O)C1CCc2c1ssc2=S (stereo not drawn),1.17
5,COC(=O)C1CCc2c1ssc2=S (stereo not drawn),1.1

# Target: T1, Nuclear factor erythroid 2-related factor 2 (Rattus norvegicus)
# Test: Induction of Nrf-mediated GCL protein expression in wild type rat NBT2 cells at 25 uM after 24 hrs Western blot analysis
# Assay type: functional, cell-based
# In short: as §2
row,Compound,Activity
1,CCOC(=O)C1CCc2c1ssc2=S (stereo not drawn),Active

# System: NBT2
# Test: Induction of GST-mu protein expression in rat NBT2 cells after 24 hrs by Western blot analysis
# Assay type: functional, cell-based
# In short: as §3
row,Compound,Activity
1,CCOC(=O)C1CCc2c1ssc2=S (stereo not drawn),Dose-dependent effect

# System: not listed separately
# Test: Dissociation constant, pKa of the compound
# Assay type: physicochemical
row,Compound,pKa
1,O=C(O)c1cc(=S)ss1,1.2

# Target: T1, Nuclear factor erythroid 2-related factor 2 (Rattus norvegicus)
# Test: Induction of Nrf-mediated NQO1 protein expression in wild type rat NBT2 cells at 25 uM after 24 hrs Western blot analysis
# Assay type: functional, cell-based
# In short: as §2
row,Compound,Activity
1,CCOC(=O)C1CCc2c1ssc2=S (stereo not drawn),Active

# System: Rattus norvegicus
# Test: Ex vivo induction of NQO1 in Sprague-Dawley rat stomach at 7.5 umol/kg/day, po for 10 days measured on day 11 relative to control
# Assay type: functional
# In short: as §4
row,Compound,fold change (FC)
1,S=c1ccss1 [DITHIOLETHIONE],5.31
2,S=c1ssc2c1CCC2,3.55
3,CCOC(=O)c1cssc1=S,2.15
4,CCOC(=O)C1CCc2c1ssc2=S (stereo not drawn),1.93
5,COC(=O)C1CCc2c1ssc2=S (stereo not drawn),1.98

# System: Rattus norvegicus
# Test: Ex vivo induction of NQO1 in Sprague-Dawley rat kidney at 7.5 umol/kg/day, po for 10 days measured on day 11 relative to control
# Assay type: functional
# In short: as §4
row,Compound,fold change (FC)
1,S=c1ccss1 [DITHIOLETHIONE],1.82
2,S=c1ssc2c1CCC2,1.87
3,CCOC(=O)c1cssc1=S,1.47
4,CCOC(=O)C1CCc2c1ssc2=S (stereo not drawn),1.86
5,COC(=O)C1CCc2c1ssc2=S (stereo not drawn),1.76

# System: NBT2
# Test: Induction of GST-mu protein expression in Nrf gene knockout rat NBT2 cells at 25 uM after 24 hrs Western blot analysis
# Assay type: functional, cell-based
# In short: as §2
row,Compound,Activity
1,CCOC(=O)C1CCc2c1ssc2=S (stereo not drawn),inactive

# System: Rattus norvegicus
# Test: Ex vivo induction of NQO1 in Sprague-Dawley rat jejunum at 7.5 umol/kg/day, po for 10 days measured on day 11 relative to control
# Assay type: functional
# In short: as §4
row,Compound,fold change (FC)
1,S=c1ccss1 [DITHIOLETHIONE],2.31
2,S=c1ssc2c1CCC2,1.44
3,CCOC(=O)c1cssc1=S,1.04
4,CCOC(=O)C1CCc2c1ssc2=S (stereo not drawn),1.38
5,COC(=O)C1CCc2c1ssc2=S (stereo not drawn),1.11

# System: NBT2
# Test: Induction of GST-alpha protein expression in rat NBT2 cells after 24 hrs by Western blot analysis
# Assay type: functional, cell-based
# In short: as §3
row,Compound,Activity
1,CCOC(=O)C1CCc2c1ssc2=S (stereo not drawn),Dose-dependent effect

# System: Rattus norvegicus
# Test: Ex vivo induction of NQO1 in Sprague-Dawley rat colon at 7.5 umol/kg/day, po for 10 days measured on day 11 relative to control
# Assay type: functional
# In short: as §4
row,Compound,fold change (FC)
1,S=c1ccss1 [DITHIOLETHIONE],1.81
2,S=c1ssc2c1CCC2,1.28
3,CCOC(=O)c1cssc1=S,0.98
4,CCOC(=O)C1CCc2c1ssc2=S (stereo not drawn),1
5,COC(=O)C1CCc2c1ssc2=S (stereo not drawn),1.07

# System: Rattus norvegicus
# Test: Ex vivo induction of GST in Sprague-Dawley rat bladder at 7.5 umol/kg/day, po for 10 days measured on day 11 relative to control
# Assay type: functional
# In short: as §5
row,Compound,fold change (FC)
1,CC1Cc2ssc(=S)c2C1 (stereo not drawn),1.31
2,S=c1ssc(S)c1-c1ccccc1,1.03
3,O=C(O)c1cc(=S)ss1,1.11
4,Cc1cssc1=S,1.23
5,S=c1ssc2c1CCCCCC2,1.11
6,O=c1ssc2c1CCC2,1.11
7,O=c1ccss1,1.01
8,S=c1ccss1 [DITHIOLETHIONE],1.7
9,S=c1ssc2c1CCC2,1.68
10,CCOC(=O)c1cssc1=S,2.76
11,CCOC(=O)C1CCc2c1ssc2=S (stereo not drawn),2.29
12,COC(=O)C1CCc2c1ssc2=S (stereo not drawn),2.31
